Published values pooled from the literature.
Target: Mitogen-activated protein kinase 15 (MAPK15, Homo sapiens, UniProt Q8TD08)
One construct used (Q8TD08 1-544): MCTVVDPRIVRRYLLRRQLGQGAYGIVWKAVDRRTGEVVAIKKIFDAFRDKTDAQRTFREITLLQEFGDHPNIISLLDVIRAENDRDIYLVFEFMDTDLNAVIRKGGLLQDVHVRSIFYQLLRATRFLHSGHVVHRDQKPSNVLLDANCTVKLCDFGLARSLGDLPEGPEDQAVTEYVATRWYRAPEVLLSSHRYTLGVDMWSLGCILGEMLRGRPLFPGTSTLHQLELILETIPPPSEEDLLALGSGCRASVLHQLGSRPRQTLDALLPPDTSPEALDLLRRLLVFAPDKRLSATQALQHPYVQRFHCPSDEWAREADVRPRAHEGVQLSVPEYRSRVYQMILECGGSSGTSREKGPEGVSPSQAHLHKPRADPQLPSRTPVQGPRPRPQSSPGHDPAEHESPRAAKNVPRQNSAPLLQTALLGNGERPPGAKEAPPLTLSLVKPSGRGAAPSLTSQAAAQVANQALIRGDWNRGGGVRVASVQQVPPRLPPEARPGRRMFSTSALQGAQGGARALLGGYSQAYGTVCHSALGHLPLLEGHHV

SMILES	read-out	action	technique	concentration	quantity	value
Cc1sc(C(=O)NC2COC2)cc1-n1cc(NC(=O)Nc2c(F)cccc2Cl)cn1	enzyme activity	inhibitor		10 µM	remaining activity	103%
Nc1nc(Nc2ccc(S(N)(=O)=O)cc2)sc1C(=O)c1ccccc1[N+](=O)[O-]	enzyme activity	inhibitor		0.1 µM	inhibition	73 to 75%
Cn1cnc(Br)c1C1=CN(c2ncnc3[nH]cnc23)CCS1	enzyme activity	inhibitor	radiometric	50 nM	inhibition	17.1%
CC(C)(C)c1nc2c(s1)c1nc(N)ncc1c1ccc(NS(=O)(=O)c3c(F)cccc3F)c(F)c12	enzyme activity	inhibitor	radiometric	1 µM	remaining activity	81%
C[C@@]1(Cc2ccc(C#N)cc2)C(=O)N(c2cc(Cl)cc(Cl)c2)c2ncc(C(=O)NC3(c4nc(C5CCC5)no4)CC3)n21	cell-free assay		competition with immobilised ligand	1 µM	remaining binding	100%
COc1cc(/C=C/C(=O)CC(=O)/C=C/c2ccc(O)c(OC)c2)ccc1O	enzyme activity	inhibitor		1 µM	activity vs control	77%
Cn1c(=O)n(-c2ccc(C(C)(C)C#N)cc2)c2c3cc(-c4cnc5ccccc5c4)ccc3ncc21	enzyme activity	inhibitor		10 µM	remaining activity	94%
N#CC1(c2ccccn2)CCN(Cc2cc(C(=O)N3CCCC3)c(=O)n3ccccc23)CC1	cell-free assay		competition with immobilised ligand	1 µM	remaining binding	92%
Nc1ncnc2occ(-c3ccc(NC(=O)Nc4cc(C(F)(F)F)ccc4F)cc3)c12	cell-free assay	inhibitor		20 µM	remaining signal	0.1%
CC(C)(C)C(=O)c1sc(NC2CCCCC2)nc1N	enzyme activity	inhibitor		10 µM	remaining activity	43%
CS(=O)(=O)c1cc(C2(NC(=O)c3cncc4c3cnn4-c3ccc(F)cc3)CC2)ccn1	cell-free assay		competition with immobilised ligand	1 µM	remaining binding	100%
FC(F)(F)Oc1cccc(-c2cnc3ccc(-c4ccncc4)nn23)c1	enzyme activity	inhibitor	radiometric	5 µM	activity vs control	17%
Cc1c[nH]c2nccc(Oc3c(F)cc(Nc4cc(Cl)nc(N)n4)cc3F)c12	cell-free assay		competition with immobilised ligand	0.1 µM	remaining binding	100%
Oc1cccc(-c2nc(N3CCOCC3)c3oc4ncccc4c3n2)c1	enzyme activity	inhibitor		10 µM	remaining activity	87%
